Source: ChEMBL document CHEMBL1157774, “Investigations of fungal secondary metabolites with potential anticancer activity” (J Nat Prod, 2010)
The source made the active and inactive calls. The rule behind the calls is not given here.

What was measured:
[1] = Growth inhibition of apoptosis-resistant human U373 cells after 72 hrs by MTT assay; type: functional, cell-based, U-373MG ATCC; conditions: U373 MG
Summary of the method: (§1)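 Cells seeded at 10 000 to 40 000 cells/mL, depending on line, and plated 24 h before treatment. Cultured 72 h with or without (control) compound. Viable cells measured by MTT reduction to formazan, absorbance at 570 nm (reference 630 nm). IC50 reported as mean ± SEM. Media carried 4 mM glutamine, gentamicin and penicillin-streptomycin. B16F10 grown in RPMI with 10% heat-inactivated FCS.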

A549 = assay: Growth inhibition of apoptosis-resistant human A549 cells after 72 hrs by MTT assay; type: functional, cell-based; conditions: A549, 72 h; summary of the method: as §1
SK-MEL-28 = assay: Growth inhibition of apoptosis-resistant human SK-MEL-28 cells after 72 hrs by MTT assay; type: functional, cell-based; conditions: SK-MEL-28, 72 h; summary of the method: as §1
[2] = Growth inhibition of apoptosis-resistant human OE21 cells after 72 hrs by MTT assay; type: functional, cell-based; conditions: OE21, 72 h; summary of the method: as §1
Hs 683 = assay: Growth inhibition of apoptosis-sensitive human Hs 683 cells after 72 hrs by MTT assay; type: functional, cell-based; conditions: Hs 683, 72 h; summary of the method: as §1
B16-F10 [3] = assay: Growth inhibition of apoptosis-sensitive mouse B16F10 cells after 72 hrs by MTT assay; type: functional, cell-based; conditions: B16-F10, 72 h; summary of the method: as §1
B16-F10 [4] = assay: Cytostatic effect against apoptosis-sensitive mouse B16F10 cells assessed as impairment of cell population development at 20 uM by quantitative video microscopy
B16-F10 [5] = assay: Cytostatic effect against apoptosis-sensitive mouse B16F10 cells assessed as impairment of cell population development at 20 uM by quantitative video microscopy; type: functional, cell-based
Summary of the method: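 Computer-assisted phase-contrast microscopy (quantitative videomicroscopy) of B16F10 cells in RPMI with 10% heat-inactivated FCS, monitored 72 h without (control) or with compound. Time-lapse image sequences built into movies. Growth level taken as ratio of cell counts in first versus last frames. Cells counted in 1 mm2 fields at G×20, triplicate conditions, five fields each (15 fields per condition), mean ± SEM.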

C/C=C/C=C/C(=O)[C@@H]1[C@@H]([C@]2(C)OC(=O)C(C)=C2O)C2\C(=C(O)/C=C/C=C/C)C(=O)[C@]1(C)C(=O)[C@@]2(C)O [BISLONGIQUINOLIDE]
IC50 [1]: 4 µM | IC50 (A549): 11 µM | IC50 (SK-MEL-28): 8 µM | IC50 [2]: 9 µM | IC50 (Hs 683): 22 µM | IC50 (B16-F10 [3]): 3 µM

C/C=C/C=C/C(=O)C1=C(O)[C@@]2(C)C3C(C(=O)CC/C=C/C)=C(O)[C@@]4(C)C1[C@]1(C)O[C@@]4(O)[C@@]3(C)O[C@@]12O [DIHYDROTRICHODIMEROL]
IC50 [1]: 25 µM | IC50 (A549): 33 µM | IC50 (SK-MEL-28): 33 µM | IC50 [2]: 28 µM | IC50 (Hs 683): 34 µM | IC50 (B16-F10 [3]): 3 µM | inhibition (B16-F10 [4]): Active

O[C@H]1[C@H]2c3cc4c(cc3CN3CCC(=C[C@@H]1O)[C@H]23)OCO4 [LYCORINE]
IC50 [1]: 2 µM | IC50 (A549): 2 µM | IC50 (SK-MEL-28): 2 µM | IC50 [2]: 2 µM | IC50 (Hs 683): 2 µM | IC50 (B16-F10 [3]): 2 µM | inhibition (B16-F10 [5]): Active

O=C1N[C@@H]2C(=C[C@H](O)[C@@H](O)[C@H]2O)c2cc3c(c(O)c21)OCO3 [NARCICLASINE]
IC50 [1]: 0.05 µM | IC50 (A549): 0.05 µM | IC50 (SK-MEL-28): 0.05 µM | IC50 [2]: 0.05 µM | IC50 (Hs 683): 0.05 µM | IC50 (B16-F10 [3]): 0.05 µM

C[C@@H]1[C@@]2(C)CC[C@@H]3[C@H]2CC[C@@]1(C)O[C@@]3(C)O [SEIRICARDINE B]
IC50 [1]: > 100 µM | IC50 (A549): > 100 µM | IC50 (SK-MEL-28): > 100 µM | IC50 [2]: > 100 µM | IC50 (Hs 683): > 100 µM | IC50 (B16-F10 [3]): > 100 µM

C[C@@H]1[C@@]2(C)CC[C@@H]3[C@H]2CC[C@@]1(C)O[C@]3(C)O [SEIRICARDINE C]
IC50 [1]: > 100 µM | IC50 (A549): > 100 µM | IC50 (SK-MEL-28): > 100 µM | IC50 [2]: > 100 µM | IC50 (Hs 683): > 100 µM | IC50 (B16-F10 [3]): > 100 µM
